From ChEMBL document CHEMBL3616442, “Unconventional Knoevenagel-type indoles: Synthesis and cell-based studies for the identification of pro-apoptotic agents” (Eur J Med Chem, 2015)

Experiments:
[1] = system: MT4; assay: Antiproliferative activity against human MT4 cells after 96 hrs by MTT assay; assay type: functional, cell-based; conditions: MT4, 96 h
How it was run: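 Exponentially growing MT-4 cells (CD4+ human T-cells carrying integrated HTLV-1 genome), seeded at 1×10^5 cells/mL in RPMI-1640 with 10% FCS and antibiotics. Serial dilutions of compound (DMSO stock 100 mM, diluted in medium), 37 °C, 5% CO₂, 96 h. Viability read by MTT. 50% inhibition versus untreated controls by linear regression. Mean ± SD of three independent determinations.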

[2] = system: HL-60(TB); assay: Growth inhibition of human HL-60(TB) cells after 48 hrs by sulforhodamine B assay; assay type: functional; conditions: HL-60, 48 h
How it was run: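 NCI 60-cell-line screen, HL-60(TB) included. Compound given at five 10-fold dilutions from 10^-4 to 10^-8 M. Cells exposed for the last 48 h of a 72 h incubation. Growth or viability estimated by sulforhodamine B protein assay. GI50 is the concentration giving 50% growth inhibition. Values outside the tested range are reported as greater or less than the highest or lowest concentration.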

[3] = system: K562; assay: Growth inhibition of human K562 cells after 48 hrs by sulforhodamine B assay; assay type: functional; conditions: K562, 48 h
How it was run: (§1)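 NCI 60-cell-line screen. Compounds tested at five 10-fold dilutions from 10^-4 to 10^-8 M. Cells exposed for the last 48 h of a 72 h incubation, growth estimated by sulforhodamine B protein assay. GI50 is the concentration giving 50% growth inhibition. Values beyond the tested range are expressed as greater or lesser than the extreme concentration.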

[4] = Growth inhibition of human MOLT4 cells after 48 hrs by sulforhodamine B assay; assay type: functional; conditions: MOLT-4, 48 h; how it was run: as §1
[5] = Growth inhibition of human RPMI8226 cells after 48 hrs by sulforhodamine B assay; assay type: functional; conditions: RPMI-8226, 48 h
[6] = system: SR; assay: Growth inhibition of human SR cells after 48 hrs by sulforhodamine B assay; assay type: functional
[7] = Growth inhibition of human EKVX cells after 48 hrs by sulforhodamine B assay; assay type: functional; how it was run: as §1
[8] = system: HOP-62; assay: Growth inhibition of human HOP62 cells after 48 hrs by sulforhodamine B assay; assay type: functional; conditions: HOP-62, 48 h; how it was run: as §1
[9] = Growth inhibition of human HOP92 cells after 48 hrs by sulforhodamine B assay; assay type: functional; conditions: HOP-92, 48 h; how it was run: as §1
[10] = system: NCI-H23; assay: Growth inhibition of human NCI-H23 cells after 48 hrs by sulforhodamine B assay; assay type: functional; conditions: NCI-H23, 48 h; how it was run: as §1
[11] = system: NCI-H322M; assay: Growth inhibition of human NCI-H322M cells after 48 hrs by sulforhodamine B assay; assay type: functional; how it was run: as §1
[12] = system: NCI-H460; assay: Growth inhibition of human NCI-H460 cells after 48 hrs by sulforhodamine B assay; assay type: functional; conditions: NCI-H460, 48 h; how it was run: as §1
[13] = system: NCI-H522; assay: Growth inhibition of human NCI-H522 cells after 48 hrs by sulforhodamine B assay; assay type: functional; conditions: NCI-H522, 48 h; how it was run: as §1
[14] = Growth inhibition of human COLO205 cells after 48 hrs by sulforhodamine B assay; assay type: functional; conditions: COLO 205, 48 h; how it was run: as §1
[15] = system: HCT-116; assay: Growth inhibition of human HCT116 cells after 48 hrs by sulforhodamine B assay; assay type: functional; conditions: HCT-116, 48 h; how it was run: as §1
[16] = system: HT-29; assay: Growth inhibition of human HT-29 cells after 48 hrs by sulforhodamine B assay; assay type: functional; conditions: HT-29, 48 h; how it was run: as §1
[17] = system: KM12; assay: Growth inhibition of human KM12 cells after 48 hrs by sulforhodamine B assay; assay type: functional; conditions: KM12, 48 h; how it was run: as §1
[18] = system: SW-620; assay: Growth inhibition of human SW620 cells after 48 hrs by sulforhodamine B assay; assay type: functional; conditions: SW-620, 48 h
[19] = system: SF-268; assay: Growth inhibition of human SF268 cells after 48 hrs by sulforhodamine B assay; assay type: functional; conditions: SF-268, 48 h
[20] = Growth inhibition of human SF295 cells after 48 hrs by sulforhodamine B assay; assay type: functional; conditions: SF-295, 48 h
[21] = system: SNB-19; assay: Growth inhibition of human SNB19 cells after 48 hrs by sulforhodamine B assay; assay type: functional; conditions: SNB-19, 48 h
[22] = system: U-251; assay: Growth inhibition of human U251 cells after 48 hrs by sulforhodamine B assay; assay type: functional; conditions: U-251, 48 h
[23] = Growth inhibition of human LOXIMVI cells after 48 hrs by sulforhodamine B assay; assay type: functional; conditions: LOX IMVI; how it was run: as §1
[24] = system: Malme-3M; assay: Growth inhibition of human MALME-3M cells after 48 hrs by sulforhodamine B assay; assay type: functional; how it was run: as §1
[25] = system: M14; assay: Growth inhibition of human M14 cells after 48 hrs by sulforhodamine B assay; assay type: functional; conditions: M14, 48 h; how it was run: as §1
[26] = system: MDA-MB-435; assay: Growth inhibition of human MDA-MB-435 cells after 48 hrs by sulforhodamine B assay; assay type: functional; conditions: MDA-MB-435, 48 h; how it was run: as §1
[27] = system: SK-MEL-2; assay: Growth inhibition of human SK-MEL-2 cells after 48 hrs by sulforhodamine B assay; assay type: functional; conditions: SK-MEL-2, 48 h
[28] = system: SK-MEL-28; assay: Growth inhibition of human SK-MEL-28 cells after 48 hrs by sulforhodamine B assay; assay type: functional; conditions: SK-MEL-28, 48 h
[29] = system: OVCAR-4; assay: Growth inhibition of human OVCAR4 cells after 48 hrs by sulforhodamine B assay; assay type: functional; conditions: OVCAR-4, 48 h; how it was run: as §1
[30] = system: OVCAR-5; assay: Growth inhibition of human OVCAR5 cells after 48 hrs by sulforhodamine B assay; assay type: functional; conditions: OVCAR-5, 48 h
[31] = Growth inhibition of human NCI-ADR-RES cells after 48 hrs by sulforhodamine B assay; assay type: functional; how it was run: as §1
[32] = system: SK-OV-3; assay: Growth inhibition of human SKOV3 cells after 48 hrs by sulforhodamine B assay; assay type: functional; conditions: SK-OV-3, 48 h
[33] = system: ACHN; assay: Growth inhibition of human ACHN cells after 48 hrs by sulforhodamine B assay; assay type: functional; how it was run: as §1
[34] = system: CAKI-1; assay: Growth inhibition of human CAKI-1 cells after 48 hrs by sulforhodamine B assay; assay type: functional; conditions: CAKI-1, 48 h; how it was run: as §1
[35] = system: SN12C; assay: Growth inhibition of human SN12C cells after 48 hrs by sulforhodamine B assay; assay type: functional
[36] = system: UO-31; assay: Growth inhibition of human UO31 cells after 48 hrs by sulforhodamine B assay; assay type: functional; conditions: UO-31, 48 h
[37] = system: PC-3; assay: Growth inhibition of human PC3 cells after 48 hrs by sulforhodamine B assay; assay type: functional; conditions: PC-3, 48 h
[38] = system: DU-145; assay: Growth inhibition of human DU145 cells after 48 hrs by sulforhodamine B assay; assay type: functional; conditions: DU-145, 48 h; how it was run: as §1
[39] = system: MCF7; assay: Growth inhibition of human MCF7 cells after 48 hrs by sulforhodamine B assay; assay type: functional; conditions: MCF7, 48 h; how it was run: as §1
[40] = system: MDA-MB-231; assay: Growth inhibition of human MDA-MB-231 cells after 48 hrs by sulforhodamine B assay; assay type: functional; conditions: MDA-MB-231, 48 h; how it was run: as §1
[41] = Growth inhibition of human BT549 cells after 48 hrs by sulforhodamine B assay; assay type: functional; conditions: BT-549, 48 h; how it was run: as §1
[42] = system: T47D; assay: Growth inhibition of human T47D cells after 48 hrs by sulforhodamine B assay; assay type: functional
[43] = system: MDA-MB-468; assay: Growth inhibition of human MDA-MB-468 cells after 48 hrs by sulforhodamine B assay; assay type: functional; conditions: MDA-MB-468, 48 h; how it was run: as §1

Structure (SMILES): N#C/C(=C\c1c(-c2ccccc2)[nH]c2ccccc12)S(=O)(=O)c1ccccc1
- EC50 [1]: 0.4 µM
- GI50 [2]: 1.8 µM
- GI50 [3]: 0.348 µM
- GI50 [4]: 2.2 µM
- GI50 [5]: 0.714 µM
- GI50 [6]: 17.3 µM
- GI50 [7]: 6.2 µM
- GI50 [8]: 9.3 µM
- GI50 [9]: 10.3 µM
- GI50 [10]: 4.7 µM
- GI50 [11]: 9.2 µM
- GI50 [12]: 2.7 µM
- GI50 [13]: 4.6 µM
- GI50 [14]: 1.4 µM
- GI50 [15]: 2 µM
- GI50 [16]: 0.595 µM
- GI50 [17]: 0.652 µM
- GI50 [18]: 0.57 µM
- GI50 [19]: 4.5 µM
- GI50 [20]: 2.4 µM
- GI50 [21]: 8.3 µM
- GI50 [22]: 2.6 µM
- GI50 [23]: 4.6 µM
- GI50 [24]: 8.4 µM
- GI50 [25]: 3.8 µM
- GI50 [26]: 0.288 µM
- GI50 [27]: 12.7 µM
- GI50 [28]: 8.3 µM
- GI50 [29]: 5.5 µM
- GI50 [30]: 13.9 µM
- GI50 [31]: 1.1 µM
- GI50 [32]: 6.8 µM
- GI50 [33]: 7 µM
- GI50 [34]: 5.5 µM
- GI50 [35]: 5.2 µM
- GI50 [36]: 6.7 µM
- GI50 [37]: 3.4 µM
- GI50 [38]: 2.9 µM
- GI50 [39]: 2.2 µM
- GI50 [40]: 3.8 µM
- GI50 [41]: 11.6 µM
- GI50 [42]: 3.8 µM
- GI50 [43]: 1.9 µM

Structure (SMILES): COc1ccc2[nH]c(-c3ccccc3)c(/C=C(\C#N)S(=O)(=O)c3ccccc3)c2c1
- EC50 [1]: 1.3 µM
- GI50 [2]: 2.4 µM
- GI50 [3]: 1.4 µM
- GI50 [4]: 4.7 µM
- GI50 [6]: 2.2 µM
- GI50 [7]: 6.9 µM
- GI50 [8]: 8.3 µM
- GI50 [9]: 6.1 µM
- GI50 [10]: 8 µM
- GI50 [11]: 30.1 µM
- GI50 [12]: 4.6 µM
- GI50 [13]: 4 µM
- GI50 [14]: 7.4 µM
- GI50 [15]: 3.7 µM
- GI50 [16]: 3.5 µM
- GI50 [17]: 3 µM
- GI50 [18]: 4 µM
- GI50 [19]: 13.3 µM
- GI50 [20]: 2.8 µM
- GI50 [21]: 13.5 µM
- GI50 [22]: 4.6 µM
- GI50 [23]: 7.4 µM
- GI50 [24]: 19.4 µM
- GI50 [25]: 3.7 µM
- GI50 [26]: 1.1 µM
- GI50 [27]: 3.7 µM
- GI50 [28]: 6.1 µM
- GI50 [29]: 8.3 µM
- GI50 [30]: 37.3 µM
- GI50 [31]: 3.8 µM
- GI50 [32]: 7.1 µM
- GI50 [33]: 12.9 µM
- GI50 [34]: 4.5 µM
- GI50 [35]: 7.8 µM
- GI50 [36]: 4 µM
- GI50 [37]: 8.3 µM
- GI50 [38]: 10.1 µM
- GI50 [39]: 3.9 µM
- GI50 [40]: 7.5 µM
- GI50 [41]: 11.6 µM
- GI50 [42]: 5.2 µM
- GI50 [43]: 4.2 µM

Structure (SMILES): COc1ccc2[nH]c(-c3ccccc3)c(C=C(C#N)C#N)c2c1
- EC50 [1]: 1 µM
- GI50 [2]: 2.5 µM
- GI50 [3]: 2.1 µM
- GI50 [4]: 3.7 µM
- GI50 [5]: 2.6 µM
- GI50 [6]: 0.865 µM
- GI50 [7]: 4.1 µM
- GI50 [8]: 5.3 µM
- GI50 [9]: 2.4 µM
- GI50 [10]: 4.1 µM
- GI50 [11]: 7.4 µM
- GI50 [12]: 3.6 µM
- GI50 [13]: 4.6 µM
- GI50 [14]: 2.1 µM
- GI50 [15]: 4.4 µM
- GI50 [16]: 3.1 µM
- GI50 [17]: 3.5 µM
- GI50 [18]: 3.6 µM
- GI50 [19]: 8.3 µM
- GI50 [20]: 4.2 µM
- GI50 [21]: 6 µM
- GI50 [22]: 3.5 µM
- GI50 [23]: 4.9 µM
- GI50 [24]: 4.4 µM
- GI50 [25]: 2.3 µM
- GI50 [26]: 0.607 µM
- GI50 [27]: 5.9 µM
- GI50 [28]: 4.4 µM
- GI50 [29]: 5.4 µM
- GI50 [30]: 44.2 µM
- GI50 [31]: 2.8 µM
- GI50 [32]: 4.8 µM
- GI50 [33]: 7.4 µM
- GI50 [34]: 4.1 µM
- GI50 [35]: 4.7 µM
- GI50 [36]: 6.4 µM
- GI50 [37]: 5.4 µM
- GI50 [38]: 6.5 µM
- GI50 [39]: 2.2 µM
- GI50 [40]: 3.8 µM
- GI50 [41]: 2.2 µM
- GI50 [42]: 2.3 µM
- GI50 [43]: 2.1 µM
